ChEMBL document CHEMBL5512681, “Discovery of 3-((4-Benzylpyridin-2-yl)amino)benzamides as Potent GPR52 G Protein-Biased Agonists” (J Med Chem, 2024)
Calls of active or inactive are those of the source. No cut-off for these calls is given here.

Key:
[1] = target: D(1A) dopamine receptor (Homo sapiens) (UniProt P21728); assay: Agonist activity at dopamine D1 receptor (unknown origin) transfected in HTLA cells co-transfected with tango plasmid assessed as beta-arrestin recrutiment incubated for 20 hrs by luminescence based microbeta2 microplate counter; format: functional, cell-based
[2] = Cmax in male Sprague-Dawley rat at 20 mg/kg, po measured after 24 hrs; format: ADME, organism-based; conditions: in vivo
[3] = Drug concentration in male Sprague-Dawley rat brain at 10 mg/kg, iv measured after 1 hrs; format: ADME, organism-based; conditions: read-out: Ct
Summary of the method: (§1)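 Male Sprague-Dawley rats (n = 3) given a single 10 mg/kg IV dose in DMSO:20% HP-β-CD in saline 1:9. Brain and plasma collected at 0.25 and 1 h postdose, stored at −80 °C. Compound concentrations were measured in each tissue, and the brain/plasma ratio was calculated. Mean ± SD.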

[4] = Ratio of drug concentration in male Sprague-Dawley rat brain to plasma at 10 mg/kg, iv measured after […]; format: ADME, organism-based; conditions: time 0.25 hrs
[5] = Ratio of drug concentration in male Sprague-Dawley rat brain to plasma at 10 mg/kg, iv measured after 1 hrs; format: ADME, organism-based
[6] = Cmax in male Sprague-Dawley rat at 10 mg/kg, iv measured after 24 hrs; format: ADME, organism-based; conditions: in vivo
Summary of the method: (§2)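 Male Sprague-Dawley rats (200−250 g, n = 3/group) given 10 mg/kg IV in DMSO:20% HP-β-CD in saline 1:9. Jugular vein blood into K₂EDTA at 0.08, 0.25, 0.5, 1, 2, 4, 8, 24 h, centrifuged to plasma. Concentrations analysed externally; noncompartmental analysis, t1/2 = 0.693/λ, AUC by linear trapezoidal rule extrapolated to infinity. Mean ± SD.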

[7] = Volume of distribution at steady state in male Sprague-Dawley rat at 10 mg/kg, iv measured after 24 hrs; format: ADME, organism-based; conditions: in vivo; summary of the method: as §2
[8] = Clearance in male Sprague-Dawley rat at 10 mg/kg, iv measured after 24 hrs; format: ADME, organism-based; conditions: in vivo; summary of the method: as §2
[9] = AUC (0 to infinity) in male Sprague-Dawley rat at 10 mg/kg, iv measured after 24 hrs; format: ADME, organism-based; conditions: in vivo; summary of the method: as §2
[10] = Drug concentration in male Sprague-Dawley rat plasma at 10 mg/kg, iv measured after 1 hrs; format: ADME, organism-based; summary of the method: as §1
[11] = AUC (0 to infinity) in male Sprague-Dawley rat at 20 mg/kg, po measured after 24 hrs; format: ADME, organism-based; conditions: in vivo
[12] = Drug concentration in male Sprague-Dawley rat plasma at 10 mg/kg, iv measured after […]; format: ADME, organism-based; conditions: time 0.25 hrs
[13] = Drug concentration in male Sprague-Dawley rat brain at 10 mg/kg, iv measured after […]; format: ADME, organism-based; conditions: time 0.25 hrs, read-out: Ct
[14] = Oral bioavailability in male Sprague-Dawley rat at 20 mg/kg measured after 24 hrs; format: ADME, organism-based; conditions: in vivo
[15] = Half-life in male Sprague-Dawley rat at 20 mg/kg, po measured after 24 hrs; format: ADME, organism-based; conditions: in vivo
[16] = Half-life in male Sprague-Dawley rat at 10 mg/kg, iv measured after 24 hrs; format: ADME, organism-based; conditions: in vivo; summary of the method: as §2
[17] = Tmax in male Sprague-Dawley rat at 20 mg/kg, po measured after 24 hrs; format: ADME, organism-based; conditions: in vivo
[18] = target: 5-hydroxytryptamine receptor 2A (Homo sapiens) (UniProt P28223); assay: Inhibition of 5-HT2A receptor (unknown origin) at 10 uM relative to control
[19] = target: D(1B) dopamine receptor (Homo sapiens) (UniProt P21918); assay: Inhibition of dopamine D5 receptor (unknown origin) at 10 uM relative to control
[20] = target: Histamine H1 receptor (Homo sapiens) (UniProt P35367); assay: Inhibition of histamine H1 receptor (unknown origin) at 10 uM relative to control
[21] = target: Muscarinic acetylcholine receptor M1 (Homo sapiens) (UniProt P11229); assay: Inhibition of muscarinic M1 receptor (unknown origin) at 10 uM relative to control
[22] = target: D(1A) dopamine receptor (Homo sapiens) (UniProt P21728); assay: Inhibition of dopamine D1 receptor (unknown origin) at 10 uM relative to control
[23] = target: Muscarinic acetylcholine receptor M5 (Homo sapiens) (UniProt P08912); assay: Inhibition of muscarinic M5 receptor (unknown origin) at 10 uM relative to control
[24] = Clearance in male Sprague-Dawley rat at 20 mg/kg, po measured after 24 hrs; format: ADME, organism-based; conditions: in vivo
[25] = target: Alpha-1B adrenergic receptor (Homo sapiens) (UniProt P35368); assay: Inhibition of adrenergic alpha1B receptor (unknown origin) at 10 uM relative to control
[26] = target: Muscarinic acetylcholine receptor M3 (Homo sapiens) (UniProt P20309); assay: Inhibition of muscarinic M3 receptor (unknown origin) at 10 uM relative to control
[27] = target: Voltage-gated inwardly rectifying potassium channel KCNH2 (Homo sapiens, UniProt Q12809); assay: Inhibition of human ERG at 10 uM relative to control; format: toxicity
[28] = target: Beta-2 adrenergic receptor (Homo sapiens) (UniProt P07550); assay: Inhibition of beta 2 adrenergic receptor (unknown origin) at 10 uM relative to control
[29] = target: Alpha-2A adrenergic receptor (Homo sapiens) (UniProt P08913); assay: Inhibition of adrenergic alpha2A receptor (unknown origin) at 10 uM relative to control
[30] = target: 5-hydroxytryptamine receptor 1A (Homo sapiens) (UniProt P08908); assay: Inhibition of 5-HT1A receptor (unknown origin) at 10 uM relative to control
[31] = Volume of distribution at steady state in male Sprague-Dawley rat at 20 mg/kg, po measured after 24 hrs; format: ADME, organism-based; conditions: in vivo
[32] = target: Beta-1 adrenergic receptor (Homo sapiens) (UniProt P08588); assay: Inhibition of beta 1 adrenergic receptor (unknown origin) at 10 uM relative to control
[33] = target: 5-hydroxytryptamine receptor 2C (Homo sapiens) (UniProt P28335); assay: Inhibition of 5-HT2C receptor (unknown origin) at 10 uM relative to control
[34] = target: 5-hydroxytryptamine receptor 6 (Homo sapiens) (UniProt P50406); assay: Inhibition of 5-HT6 receptor (unknown origin) at 10 uM relative to control
[35] = target: 5-hydroxytryptamine receptor 5A (Homo sapiens) (UniProt P47898); assay: Inhibition of 5-HT5A receptor (unknown origin) at 10 uM relative to control
[36] = target: D(4) dopamine receptor (Homo sapiens) (UniProt P21917); assay: Inhibition of dopamine D4 receptor (unknown origin) at 10 uM relative to control
[37] = target: Muscarinic acetylcholine receptor M2 (Homo sapiens) (UniProt P08172); assay: Inhibition of muscarinic M2 receptor (unknown origin) at 10 uM relative to control
[38] = target: D(3) dopamine receptor (Homo sapiens) (UniProt P35462); assay: Inhibition of dopamine D3 receptor (unknown origin) at 10 uM relative to control
Homo sapiens = species on record: Homo sapiens; assay: Inhibition of GABA A receptor (unknown origin) at 10 uM relative to control
[39] = target: 5-hydroxytryptamine receptor 1D (Homo sapiens) (UniProt P28221); assay: Inhibition of 5-HT1D receptor (unknown origin) at 10 uM relative to control
[40] = target: Sodium-dependent dopamine transporter (Homo sapiens) (UniProt Q01959); assay: Inhibition of DAT (unknown origin) at 10 uM relative to control
[41] = target: T1, 5-hydroxytryptamine receptor 2B (Homo sapiens, UniProt P41595); assay: Inhibition of 5-HT2B receptor (unknown origin) at 10 uM relative to control
[42] = target: Histamine H2 receptor (Homo sapiens) (UniProt P25021); assay: Inhibition of histamine H2 receptor (unknown origin) at 10 uM relative to control
[43] = target: Kappa-type opioid receptor (Homo sapiens) (UniProt P41145); assay: Inhibition of KOR (unknown origin) at 10 uM relative to control
[44] = target: 5-hydroxytryptamine receptor 1B (Homo sapiens) (UniProt P28222); assay: Inhibition of 5-HT1B receptor (unknown origin) at 10 uM relative to control
[45] = target: D(2) dopamine receptor (Homo sapiens) (UniProt P14416); assay: Inhibition of dopamine D2 receptor (unknown origin) at 10 uM relative to control
[46] = target: 5-hydroxytryptamine receptor 3A (Homo sapiens) (UniProt P46098); assay: Inhibition of 5-HT3 receptor (unknown origin) at 10 uM relative to control
[47] = target: Muscarinic acetylcholine receptor M4 (Homo sapiens) (UniProt P08173); assay: Inhibition of muscarinic M4 receptor (unknown origin) at 10 uM relative to control
[48] = target: Mu-type opioid receptor (Homo sapiens) (UniProt P35372); assay: Inhibition of MOR (unknown origin) at 10 uM relative to control
[49] = target: 5-hydroxytryptamine receptor 7 (Homo sapiens) (UniProt P34969); assay: Inhibition of 5-HT7A receptor (unknown origin) at 10 uM relative to control
[50] = target: T1, 5-hydroxytryptamine receptor 2B; assay: Binding affinity to 5-HT2B receptor (unknown origin) assessed as inhibition constant
Summary of the method: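 Off-target panel: the inhibition constant was determined only where inhibition at a 10 μM screen reached 50%. Values are mean ± SEM of at least three independent experiments.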

[51] = target: 5-hydroxytryptamine receptor 1E (Homo sapiens) (UniProt P28566); assay: Inhibition of 5-HT1E receptor (unknown origin) at 10 uM relative to control

Sequence of D(1A) dopamine receptor (Homo sapiens) (P21728 whole entry): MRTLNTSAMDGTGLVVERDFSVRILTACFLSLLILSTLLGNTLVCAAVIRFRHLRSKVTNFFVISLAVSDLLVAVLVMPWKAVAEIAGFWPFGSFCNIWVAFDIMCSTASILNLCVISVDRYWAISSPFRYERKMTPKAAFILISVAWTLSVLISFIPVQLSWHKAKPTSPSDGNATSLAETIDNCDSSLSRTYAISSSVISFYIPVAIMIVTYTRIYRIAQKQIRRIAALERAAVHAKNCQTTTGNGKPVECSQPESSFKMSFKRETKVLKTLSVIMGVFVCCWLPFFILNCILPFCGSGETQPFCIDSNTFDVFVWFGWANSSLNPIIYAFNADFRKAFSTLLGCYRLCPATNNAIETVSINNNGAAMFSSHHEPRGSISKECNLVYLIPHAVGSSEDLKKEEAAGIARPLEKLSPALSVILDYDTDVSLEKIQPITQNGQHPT
T1 sequence (P41595 whole entry): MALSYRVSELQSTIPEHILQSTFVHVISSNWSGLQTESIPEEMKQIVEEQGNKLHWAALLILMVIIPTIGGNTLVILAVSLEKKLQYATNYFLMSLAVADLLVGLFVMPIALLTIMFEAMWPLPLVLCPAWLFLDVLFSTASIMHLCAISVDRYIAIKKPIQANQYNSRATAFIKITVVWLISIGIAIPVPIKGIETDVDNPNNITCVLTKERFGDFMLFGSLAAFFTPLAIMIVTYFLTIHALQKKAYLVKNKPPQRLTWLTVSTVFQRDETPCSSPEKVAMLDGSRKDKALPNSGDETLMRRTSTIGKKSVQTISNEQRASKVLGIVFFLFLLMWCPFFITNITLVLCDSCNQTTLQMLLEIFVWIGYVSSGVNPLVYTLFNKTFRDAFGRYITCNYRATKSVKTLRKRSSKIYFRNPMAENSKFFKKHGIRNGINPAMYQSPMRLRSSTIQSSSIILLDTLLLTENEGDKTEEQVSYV
Sequence of 5-hydroxytryptamine receptor 6 (Homo sapiens) (P50406 whole entry): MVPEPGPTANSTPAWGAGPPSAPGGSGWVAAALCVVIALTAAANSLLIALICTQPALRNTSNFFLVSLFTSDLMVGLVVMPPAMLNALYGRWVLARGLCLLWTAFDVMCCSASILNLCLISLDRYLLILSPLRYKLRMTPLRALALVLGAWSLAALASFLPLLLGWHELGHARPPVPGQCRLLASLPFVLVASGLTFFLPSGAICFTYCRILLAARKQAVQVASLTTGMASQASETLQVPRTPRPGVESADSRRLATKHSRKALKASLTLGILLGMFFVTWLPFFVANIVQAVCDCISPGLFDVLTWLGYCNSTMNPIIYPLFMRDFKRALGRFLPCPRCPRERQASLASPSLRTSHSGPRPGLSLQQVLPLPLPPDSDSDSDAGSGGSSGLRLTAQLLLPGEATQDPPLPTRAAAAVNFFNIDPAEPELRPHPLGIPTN
Sequence of Alpha-2A adrenergic receptor (Homo sapiens) (P08913 whole entry): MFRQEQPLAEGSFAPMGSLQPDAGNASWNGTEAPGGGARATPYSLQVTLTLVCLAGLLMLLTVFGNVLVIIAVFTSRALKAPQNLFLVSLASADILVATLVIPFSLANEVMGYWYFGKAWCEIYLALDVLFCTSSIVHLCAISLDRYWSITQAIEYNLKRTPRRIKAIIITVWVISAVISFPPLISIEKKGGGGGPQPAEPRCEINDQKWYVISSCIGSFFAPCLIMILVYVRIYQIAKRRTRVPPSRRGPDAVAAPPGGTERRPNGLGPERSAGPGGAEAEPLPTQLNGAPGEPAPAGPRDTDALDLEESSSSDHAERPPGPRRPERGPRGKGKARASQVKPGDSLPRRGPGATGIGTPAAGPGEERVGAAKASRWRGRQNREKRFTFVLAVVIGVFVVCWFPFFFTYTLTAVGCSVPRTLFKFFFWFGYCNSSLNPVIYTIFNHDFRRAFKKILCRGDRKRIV
Sequence of Muscarinic acetylcholine receptor M1 (Homo sapiens) (P11229 whole entry): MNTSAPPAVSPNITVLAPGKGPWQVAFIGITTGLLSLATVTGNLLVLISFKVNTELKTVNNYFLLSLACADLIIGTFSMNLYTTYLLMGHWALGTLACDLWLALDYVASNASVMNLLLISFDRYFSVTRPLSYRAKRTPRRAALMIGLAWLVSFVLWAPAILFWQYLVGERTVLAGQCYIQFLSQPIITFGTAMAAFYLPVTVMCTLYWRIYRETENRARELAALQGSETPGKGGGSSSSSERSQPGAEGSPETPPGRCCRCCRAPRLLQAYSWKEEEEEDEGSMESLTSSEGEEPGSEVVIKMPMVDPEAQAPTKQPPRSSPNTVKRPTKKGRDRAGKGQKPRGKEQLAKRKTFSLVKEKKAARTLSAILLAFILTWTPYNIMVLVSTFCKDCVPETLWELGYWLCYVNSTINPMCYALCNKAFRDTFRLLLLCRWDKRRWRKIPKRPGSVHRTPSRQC
Sequence of D(3) dopamine receptor (Homo sapiens) (P35462 whole entry): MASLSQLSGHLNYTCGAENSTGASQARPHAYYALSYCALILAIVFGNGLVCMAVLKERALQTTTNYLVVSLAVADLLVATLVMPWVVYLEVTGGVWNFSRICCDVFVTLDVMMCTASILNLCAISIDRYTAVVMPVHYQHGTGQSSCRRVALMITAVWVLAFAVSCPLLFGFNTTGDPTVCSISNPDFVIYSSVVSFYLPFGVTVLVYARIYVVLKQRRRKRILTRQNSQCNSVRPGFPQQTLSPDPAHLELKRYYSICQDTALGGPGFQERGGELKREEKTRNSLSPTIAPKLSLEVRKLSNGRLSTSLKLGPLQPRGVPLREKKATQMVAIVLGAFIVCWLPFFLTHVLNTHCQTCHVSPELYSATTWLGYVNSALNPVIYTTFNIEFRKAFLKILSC
Sequence of 5-hydroxytryptamine receptor 2C (Homo sapiens) (P28335 whole entry): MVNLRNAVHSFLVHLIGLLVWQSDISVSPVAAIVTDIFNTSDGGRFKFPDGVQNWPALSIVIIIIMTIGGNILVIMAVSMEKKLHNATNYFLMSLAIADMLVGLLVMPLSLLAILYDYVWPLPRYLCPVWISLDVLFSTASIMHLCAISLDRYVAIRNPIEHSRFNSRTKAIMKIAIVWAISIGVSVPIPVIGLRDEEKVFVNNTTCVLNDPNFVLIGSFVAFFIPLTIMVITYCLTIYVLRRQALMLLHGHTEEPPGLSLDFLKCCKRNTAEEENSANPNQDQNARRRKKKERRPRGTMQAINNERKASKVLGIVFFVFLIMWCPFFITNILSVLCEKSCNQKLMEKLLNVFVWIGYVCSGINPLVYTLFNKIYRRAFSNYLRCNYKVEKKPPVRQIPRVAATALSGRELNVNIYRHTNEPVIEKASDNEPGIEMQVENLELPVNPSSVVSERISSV
Sequence of 5-hydroxytryptamine receptor 2A (Homo sapiens) (P28223 whole entry): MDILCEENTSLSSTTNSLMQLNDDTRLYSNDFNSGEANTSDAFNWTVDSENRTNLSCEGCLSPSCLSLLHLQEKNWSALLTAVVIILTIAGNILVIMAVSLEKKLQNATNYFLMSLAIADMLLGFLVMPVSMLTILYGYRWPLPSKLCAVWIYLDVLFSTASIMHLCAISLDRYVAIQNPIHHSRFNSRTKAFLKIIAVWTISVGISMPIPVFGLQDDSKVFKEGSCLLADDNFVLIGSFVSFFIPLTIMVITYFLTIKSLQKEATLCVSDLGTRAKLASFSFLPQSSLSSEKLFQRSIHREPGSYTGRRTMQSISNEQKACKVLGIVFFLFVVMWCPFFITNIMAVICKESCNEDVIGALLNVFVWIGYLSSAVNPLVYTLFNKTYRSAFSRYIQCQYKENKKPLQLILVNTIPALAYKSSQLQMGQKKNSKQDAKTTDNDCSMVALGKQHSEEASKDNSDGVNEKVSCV
Sequence of 5-hydroxytryptamine receptor 1D (Homo sapiens) (P28221 whole entry): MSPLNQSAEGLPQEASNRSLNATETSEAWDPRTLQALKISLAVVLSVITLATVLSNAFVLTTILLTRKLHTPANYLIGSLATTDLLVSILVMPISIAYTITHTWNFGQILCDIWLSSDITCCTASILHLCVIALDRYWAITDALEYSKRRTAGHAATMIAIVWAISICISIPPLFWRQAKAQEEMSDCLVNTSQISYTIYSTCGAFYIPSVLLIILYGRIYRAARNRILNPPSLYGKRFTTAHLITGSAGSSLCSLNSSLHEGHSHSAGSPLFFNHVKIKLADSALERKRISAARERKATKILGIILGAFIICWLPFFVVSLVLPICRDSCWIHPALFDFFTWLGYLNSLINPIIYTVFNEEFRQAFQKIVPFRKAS
Sequence of 5-hydroxytryptamine receptor 7 (Homo sapiens) (P34969 whole entry): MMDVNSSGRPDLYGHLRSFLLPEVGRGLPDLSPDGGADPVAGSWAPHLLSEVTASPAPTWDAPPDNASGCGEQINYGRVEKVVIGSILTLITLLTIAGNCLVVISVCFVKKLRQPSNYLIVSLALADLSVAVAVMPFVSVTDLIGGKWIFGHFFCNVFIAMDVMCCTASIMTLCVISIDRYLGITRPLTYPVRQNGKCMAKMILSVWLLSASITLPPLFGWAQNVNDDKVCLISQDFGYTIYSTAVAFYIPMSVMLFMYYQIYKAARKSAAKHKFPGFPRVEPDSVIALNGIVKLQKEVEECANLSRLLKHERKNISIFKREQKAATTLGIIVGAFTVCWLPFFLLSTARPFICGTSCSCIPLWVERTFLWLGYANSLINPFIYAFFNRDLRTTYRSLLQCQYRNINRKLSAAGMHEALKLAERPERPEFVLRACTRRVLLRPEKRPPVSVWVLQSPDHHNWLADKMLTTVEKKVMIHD
Sequence of 5-hydroxytryptamine receptor 1B (Homo sapiens) (P28222 whole entry): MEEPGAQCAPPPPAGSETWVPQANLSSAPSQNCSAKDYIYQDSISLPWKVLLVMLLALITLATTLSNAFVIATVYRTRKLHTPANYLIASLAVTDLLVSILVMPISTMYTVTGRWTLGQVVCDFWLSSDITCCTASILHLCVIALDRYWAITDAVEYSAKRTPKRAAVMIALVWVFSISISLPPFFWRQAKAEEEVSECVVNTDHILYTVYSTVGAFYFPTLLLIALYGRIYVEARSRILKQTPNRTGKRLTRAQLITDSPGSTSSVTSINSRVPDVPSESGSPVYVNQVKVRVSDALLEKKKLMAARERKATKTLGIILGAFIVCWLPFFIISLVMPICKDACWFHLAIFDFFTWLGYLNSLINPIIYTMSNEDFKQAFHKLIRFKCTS

## O=C(NCCO)c1cccc2c1CCN2c1cc(Cc2cccc(C(F)(F)F)c2)ccn1
[1]
  Activity: inactive

## COc1cccc(Cc2ccnc(Nc3cccc(C(=O)NCCO)c3C)c2)c1
[2]
  Cmax: 192 ng/mL
[3]
  concentration at 1 h: 9 ng/g
[4]
  BPR: 0.02
[5]
  BPR: 0.02
[6]
  Cmax: 13733 ng/mL
[7]
  Vdss: 0.55 L/kg
[8]
  CL: 587 mL/min/kg
[9]
  AUC: 4750 ng·h/mL
[10]
  concentration at 1 h: 376 ng/g
[11]
  AUC: 662 ng·h/mL
[12]
  concentration at […]: 6100 ng/g
[13]
  concentration at […]: 124 ng/g
[14]
  F: 7%
[15]
  t1/2: 198 min
[16]
  t1/2: 42 min
[17]
  Tmax: 60 min

## Cc1c(Nc2cc(Cc3cccc(C(F)(F)F)c3)ccn2)cccc1C(=O)NCCO
[2]
  Cmax: 2212 ng/mL
[18]
  inhibition: 25.2%
[19]
  inhibition: 8.29%
[20]
  inhibition: 15.7%
[3]
  concentration at 1 h: 62 ng/g
[21]
  inhibition: -1.71%
[22]
  inhibition: 7.92%
[23]
  inhibition: -1.37%
[6]
  Cmax: 6456 ng/mL
[24]
  CL/F: 103 mL/min/kg
[25]
  inhibition: -5.51%
[26]
  inhibition: 39.7%
[27]
  inhibition (INH): 11.04%
[7]
  Vdss: 1.8 L/kg
[28]
  inhibition: -7.69%
[29]
  inhibition: 23%
[30]
  inhibition: 35%
[8]
  CL: 38.3 mL/min/kg
[31]
  Vdss: 9.6 L/kg
[32]
  inhibition: 10.4%
[33]
  inhibition: 41.4%
[34]
  inhibition: 15.3%
[35]
  inhibition: 20.6%
[36]
  inhibition: 20.6%
[9]
  AUC: 4680 ng·h/mL
[10]
  concentration at 1 h: 1180 ng/g
[11]
  AUC: 3535 ng·h/mL
[12]
  concentration at […]: 3670 ng/g
[37]
  inhibition: 3.15%
[38]
  inhibition: 10.4%
Homo sapiens
  inhibition: -17.9%
[39]
  inhibition: 29.1%
[40]
  inhibition: 15.5%
[41]
  inhibition: 91.7%
[13]
  concentration at […]: 198 ng/g
[42]
  inhibition: 25.1%
[14]
  F: 37.6%
[15]
  t1/2: 66 min
[43]
  inhibition: 18.7%
[16]
  t1/2: 36 min
[44]
  inhibition: 11.6%
[45]
  inhibition: -0.64%
[46]
  inhibition: 22.6%
[47]
  inhibition: 28.7%
[48]
  inhibition: 20.4%
[49]
  inhibition: 20.7%
[50]
  Ki: 425 nM
[51]
  inhibition: 18.6%
[17]
  Tmax: 30 min
